Results reported in paper PMC7172891 (Peptides, 2008).

Experiments:
[1] = tested on: HSV-1; test: HSV-1 virus entry assay: plaque inhibition on Vero cells; format: cell-based; settings: for inhibition of HSV-1 infectivity, cell pre-exposure: peptide 250 μM, Vero cells treated with peptide before viral challenge; for activity in dose-dependent inhibition assay of HSV entry: co-treatment, up to 500 μM, Vero cells
[2] = PC/Chol (1:1) LUV, probe dilution assay; cited from earlier work
[3] = tested on: HIV-1; settings: cited from earlier work
[4] = tested on: parainfluenza-2 virus (PIV-2); test: Inhibition of PIV-2 infectivity, co-exposure mode; format: cell-based; settings: peptide 250 and 500 μM
Procedure, shortened: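 Co-exposure: cells and virus inoculum incubated together with peptide for 45 min at 37 °C. Non-penetrated virus inactivated with low-pH citrate buffer. Cells then held 48 h at 37 °C in DMEM with CMC, and plaques counted. Run in triplicate. Percent inhibition calculated against no-peptide control, with standard deviations; scrambled peptides run in parallel.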

[5] = Circular dichroism: helix content and oligomeric state; format: physicochemical; settings: for ratio θ222/θ208 (monomer about 0.8, oligomer above 1.0) / percentage of helix (CD, ellipticity at 222 nm): peptide 20 μM
Procedure, shortened: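 CD spectra at room temperature in 1.0 or 0.1 cm quartz cells. Peptide 20 μM titrated in varying % TFE; 5–200 μM series in buffer, 20% TFE and […]. For lipid samples, peptide in TFE was mixed with lipid in chloroform, dried, lyophilised and rehydrated in water to 0.9 mM final lipid. Scans averaged (three, 260–195 nm), blank-corrected, converted to MRE.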

[6] = Native gel electrophoresis: oligomeric state of peptides; format: physicochemical; settings: without SDS and with 4 mM and 5 mM SDS
Procedure, shortened: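 Peptide solution (1 mM in phosphate buffer pH 7.3, before mixing) incubated alone or with 4 or 5 mM SDS for 5 min at 25 °C. Non-denaturing PAGE with 4% stacking and 12% separating gel, run 2.5 h at constant 30 mA. Bands visualised with Coomassie R-250.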

[7] = Solubility / precipitation observations; format: physicochemical

## AAHLIDALYAEFLGGRVLTTPVVHRALFYASAVLRQPFLAGVPSA [gH493–537]
[1]; peptide 250 μM added after 45 min infection of Vero cells
  inhibition of HSV-1 infectivity, post-exposure treatment: not active
[1]
  inhibition of HSV-1 infectivity, cell pre-exposure: not active
[2]
  ability to induce fusion of vesicles (lipid mixing), previously reported: able to induce fusion

## Enfuvirtide
[3]
  inhibition of HIV-1: active at low nanomolar concentration

## GLASTLTRWAHYNALIRAF [gH626–644]
[1]
  inhibition of HSV-1 infectivity, cell pre-exposure: partially inhibit viral entry
[4]
  effect on parainfluenzavirus-2 (PIV-2) infectivity: none of these peptides exerted any significant effect
[5]; 20% TFE, TFE titration
  ratio θ222/θ208 (monomer about 0.8, oligomer above 1.0): approximately 1.05
[5]; 20% TFE, peptide 5 μM
  helicity (CD, ellipticity at 222 nm): about 19%
[5]; 20% TFE, room temperature
  percentage of helix (CD, ellipticity at 222 nm): 27%
[5]; 20% TFE, peptide 5–200 μM
  ratio θ222/θ208 over peptide concentration: around 1
[5]; CD data
  concentration at which the peptide already oligomerises (CD): 50 µM
[5]; buffer solution, spectra unaltered over 5–200 μM
  conformation in buffer solution (CD): random coil conformation
[5]; higher percentages of TFE
  ratio θ222/θ208 (monomer about 0.8, oligomer above 1.0): 0.76
[5]; increasing (higher) concentrations of TFE
  percentage of helix (CD, ellipticity at 222 nm): approximately 35%
[6]
  oligomer order in NATIVE-PAGE: forms higher order oligomers compared to gH493–512
[7]; 500 μM
  precipitation in inhibition experiments: probably indicating a precipitation of the peptide at this concentration
[7]; in presence of membranes, concentrations assayed in CD studies (5–200 μM)
  precipitation / macroscopic aggregation: did not precipitate or otherwise form macroscopic aggregates
[2]
  ability to induce fusion of vesicles (lipid mixing), previously reported: able to induce fusion

## RLTGLLATSGFAFVNAAHANGAVCLSDLLGFLAHSRALAG [gH381–420]
[1]
  activity in dose-dependent inhibition assay of HSV entry: non-significant activity
[2]
  ability to induce fusion of vesicles (lipid mixing), previously reported: able to induce fusion

## TWLATRGLLRSPGRYVYFSPSASTWPVGIWTTGELVLGCDAAL [gH220–262]
[1]
  activity in dose-dependent inhibition assay of HSV entry: non-significant activity
[2]
  ability to induce fusion of vesicles (lipid mixing), previously reported: able to induce fusion
